CASP6 VEID inh: caspase-6 (human) enzyme inhibition; purified caspase-6, Z-VEID-R110 cleavage fluorescence; P55212; 0.53% of 350,000 active; inhibition, % at 12.5 µM; AID 686996;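 active = mean inhibition across replicates at least about 35%, with every replicate also reaching that limit, limit read from the data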;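 note: 0% = median of neutral control wells and 100% = no fluorescence left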
NSD2 HMT inh: NSD2 (human) methyltransferase inhibition; NSD2 peptide methylation, AlphaScreen, 120 min; inhibition, % at 12.5 µM; 0.54% of 310,000 active
NS3 helicase inh: blocks Hepatitis C virus NS3 helicase unwinding. NS3 helicase DNA unwinding, Cy5 molecular beacon fluorescence. inhibition, % at 10.9 µM. 0.56% of 290,000 active;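 active = inhibition above the mean of all tested compounds plus 3 SD, set per campaign, cut at about 35% in these data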;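 note: 0% = DMSO wells and 100% = thioflavine S control wells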
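assay system = NS3 helicase fragment of HCV | buffer or medium = MOPS pH 6.5, MgCl2, DTT, Tween20, BSA | timing = 60 min unwinding reaction at 25 °C after ATP addition | signal = Cy5 beacon fluorescence read at start and 1 h | read-out basis = % inhibition of unwinding | control set = low DMSO, high thioflavine S at 110 µM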
DNMT1 inh: blocks human DNA methyltransferase DNMT1; 0.83% of 360,000 active; DNMT1 molecular beacon, Hinp1I cleavage, fluorescence; inhibition (reported as % activation of signal), % at 10 µM; P26358
Beacon interf DR: shows spectral interference in the DNMT1 beacon assay | shares compounds with DNMT1 inh | molecular beacon fluorescence, spectral interference counter-screen | IC50, µM | 200 tested, under 10 active; call rule not given here
DNMT1 inh conf: DNMT1 inhibition confirmation, single concentration; shares compounds with DNMT1 inh; DNMT1 molecular beacon HinP1I cleavage, fluorescence; inhibition, % at 10 µM; 8% of 2,300 active; AID 602385;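 active = average inhibition of at least 30% in the single-concentration confirmation test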
DNMT1 interf: beacon fluorescence artifact counter-screen; AID 602387; 1% of 2,300 active; DNMT1 molecular beacon spectral interference counterscreen, fluorescence 485/520; shares compounds with DNMT1 inh; activation (fluorescence interference), % at 10 µM;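 active = activation of at least 30% at 10 µM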;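 note: DNMT1 catalytic domain with a HinP1I cleavage step and a FAM/dabcyl DNA beacon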
Starred values were filed as active, the others as inactive; / = no result shown; + = active, no number. Only some compounds are listed: those with a hit (about 1.5% of all), similar ones and a draw of the others. Cut-off read from the data, not from the text of the source, unless noted: active = inhibition above about 50%; inactive = the rest.

SMILES | CASP6 VEID inh | NSD2 HMT inh | NS3 helicase inh | DNMT1 inh | DNMT1 inh conf | DNMT1 interf | others
COc1ccc(C2c3c(-c4ccccc4O)n[nH]c3C(=O)N2Cc2ccco2)cc1 (stereo not drawn) | -1 | 0 | -25 | 66* | 1 | 2
O=C(Nc1cccc(N2CCCC2)c1)c1cccs1 | / | -1 | -1 | 59* | 3 | 5
Cc1ccc(-c2nc(NCCCO)c3ccccc3n2)cc1 | -5 | 2 | -4 | 7 | / | /
NC(=S)N=Nc1c(O)[nH]c2ccc(F)cc12 | 2 | -2 | 6 | -2 | / | /
O=C(O)C1CC2C3CC(C(=O)O)C(C3)C2C1 (stereo not drawn) | -2 | -2 | / | 75* | 3 | 2
COc1ccc(-c2cnc3c(c2)C(=O)N([C@H](C)CO)C[C@H](C)[C@@H](CN(C)C)O3)cc1 | -1 | / | / | / | / | /
Cc1cc(C)c(S(=O)(=O)N2CCN(CCN3C(=O)c4cccc5cccc(c45)C3=O)CC2)cc1[N+](=O)[O-] | / | / | -2 | / | / | /
CC(=O)N(C)C[C@H]1Oc2ncc(C#Cc3ccccc3F)cc2C(=O)N([C@H](C)CO)C[C@H]1C | -1 | / | / | / | / | /
CCC(=O)N(C)C[C@@H]1Oc2cc(-c3ccccc3F)ccc2S(=O)(=O)N([C@H](C)CO)C[C@@H]1C | 2 | / | / | / | / | /
O=C(c1ccc(F)cc1)N1CC(=O)N2[C@@H](CO)[C@H](c3ccc(-c4ccccc4)cc3)[C@@H]2C1 | 2 | / | / | / | / | /
Cc1ccc(S(=O)(=O)Nc2cccc3c2O[C@H](CN(C)Cc2ccc(C(F)(F)F)cc2)[C@@H](C)CN([C@H](C)CO)C3=O)cc1 | 2 | / | / | / | / | /
CCN(CC)c1ccc(/C=N/NC(=O)Nc2ccccc2)cc1 | -1 | 1 | -5 | -17 | / | /
COc1ccc(NC(=O)N2C[C@@H](O)COC[C@@H]3O[C@H](CC(=O)NC4Cc5ccccc5C4)CC[C@H]32)cc1 | -1 | / | / | / | / | /
Clc1ccc2nc(-c3ccco3)c(Cc3ccccc3)n2c1 | 30 | / | / | 64* | 5 | 3
Cc1ccc(S(=O)(=O)Nc2ccc3c(c2)C(=O)N([C@@H](C)CO)C[C@H](C)[C@H](CN(C)C(=O)Nc2cccc4ccccc24)OCCCC[C@H](C)O3)cc1 | 2 | / | / | / | / | /
C[C@H](CO)N1C[C@H](C)[C@H](CN(C)C(=O)CN(C)C)Oc2ncc(-c3ccc(C#N)cc3)cc2C1=O | -3 | / | / | / | / | /
CCC(=O)c1ccc(OCc2cn(CC(=O)c3ccc(O)cc3)nn2)cc1 | 7 | / | / | 54* | 10 | -3
Cc1cc(C)n(-c2nc(Nc3ccccc3)nc(-n3nc(C)cc3C)n2)n1 | -6 | -1 | 1 | 64* | 1 | 0
Cc1ccc(N2NC(=O)/C(=C/c3ccc(-c4ccc(Cl)c(C(=O)O)c4)o3)C2=O)cc1C | 3 | / | 20 | 13 | / | /
COc1ccc(CCNc2ccc(C(CC(N)=O)NC(=O)c3ccc(Br)cc3)cc2[N+](=O)[O-])cc1 (stereo not drawn) | 4 | / | / | 44 | / | /
CC1(C)NC(=O)N(CCCCOc2ccccc2[N+](=O)[O-])C1=O | / | / | 11 | / | / | /
O=C1c2sccc2-c2cccc3cccc1c23 | -5 | 1 | / | 66* | 65* | 3 | Beacon interf DR=>99
COc1cccc2cc(C(=O)Nc3cc(Cl)ccc3N3CCOCC3)c(=O)oc12 | / | / | 11 | 55* | 3 | 5
Nc1c(C(=O)C2CC2)sc2nc(-c3cccs3)cc(C(F)(F)F)c12 | / | -2 | -6 | 68* | 12 | 34*
CCOC(=O)c1c(-n2c(C)cc(C=O)c2C)sc2c1CCCC2 | 0 | 19 | 0 | -3 | / | /
SMILES | CASP6 VEID inh | NSD2 HMT inh | NS3 helicase inh | DNMT1 inh | DNMT1 inh conf | DNMT1 interf | others
S=C(NCc1cccnc1)Nc1cccc2ccccc12 | 1 | -2 | -1 | -2 | / | /
Oc1ccc(F)c2cccnc12 | 6 | 2 | 17 | 68* | 3 | 3
CCNc1ccc(Br)cc(C(=O)/C=C/c2ccccc2Cl)c1=O | / | 34 | 29 | 77* | 8 | 8
O=C(C[C@@H]1CC[C@@H](NC(=O)Nc2ccc(F)cc2)[C@H](CO)O1)NCc1ccccn1 | -2 | / | / | / | / | /
CCN(c1ccccc1)S(=O)(=O)c1cc(C(=O)O)ccc1C | / | + | 16 | 85* | 0 | 1
CO[C@@H]1CN(C)C(=O)c2ccc(NC(=O)C3CC3)cc2OC[C@H](C)N(C(=O)CN(C)C)C[C@H]1C | -4 | / | / | / | / | /
CC1=NN(c2ccccc2)C(=O)C1C(=S)SC1CC(=O)NC1=O (stereo not drawn) | / | -2 | / | 0 | / | /
O=C(N/N=C/c1cccc(O)c1)c1csc2ccccc12 | / | 0 | 4 | -10 | / | /
COc1ccc(CC(=O)Nc2ccc(-c3noc(-c4ccc(Cl)cc4)n3)cc2)cc1 | / | 1 | 7 | 51* | 4 | -5
CCn1c(=O)cc(OCC(=O)NCCCN2CCC(C)CC2)c2ccccc21 | / | 4 | 4 | 4 | / | /
CCOC(=O)C1=C(O)/C(=C/c2ccc(CNC(=O)C(=O)Nc3ccc(C)cc3)o2)N=C1C | / | 2 | 11 | 90* | 23 | -2
Cc1ccc(S(=O)(=O)N2Cc3ccccc3CC2C(=O)Nc2ccc3c(c2)OCO3)cc1 (stereo not drawn) | / | 3 | -1 | 66* | 9 | 6
S=c1[nH]nc(-c2cc(-c3ccco3)[nH]n2)n1-c1ccccc1Cl | / | / | 29 | 73* | 9 | 9
CC1(C)CC2(CCCN(CC(O)(c3ccccc3)c3ccccc3)C2)CCO1 (stereo not drawn) | -5 | 2 | -3 | 94* | 4 | 3
Cc1cc(SCc2ccc([N+](=O)[O-])cc2)nc(=O)[nH]1 | 1 | 34 | 33 | 52* | 2 | -1
C[C@H]1CN([C@@H](C)CO)C(=O)Cc2cc(NC(=O)NC3CCCCC3)ccc2O[C@@H]1CN(C)CC1CCCCC1 | 0 | / | / | / | / | /
COCCn1c(SCC(=O)Nc2ccc(F)cc2)nc2ccccc2c1=O | -3 | 0 | 4 | 83* | 1 | 2
CCOc1ccc2ccccc2c1CNc1nnnn1CC | -4 | 1 | -5 | 92* | 0 | 0
O=C(N[C@H]1CC[C@H](CCNC(=O)c2ccccc2F)O[C@H]1CO)c1ccc2c(c1)OCO2 | -2 | / | / | / | / | /
CN(C)CCc1cc2c(c3c1ccc1ccccc13)OCO2 | -19 | 48 | -52 | 60* | 37* | 6 | Beacon interf DR=>99
COc1cccc(S(=O)(=O)N(C)C[C@@H]2Oc3ncc(C#Cc4ccccc4)cc3C(=O)N([C@H](C)CO)C[C@@H]2C)c1 | 0 | / | / | / | / | /
O=C(OCc1nc2ccccc2s1)c1cccc(S(=O)(=O)N2CCOCC2)c1 | / | -2 | -1 | -1 | / | /
O=C(/C=C/[C@H]1O[C@@H](n2ccc(=O)[nH]c2=O)[C@H](O)[C@@H]1O)NCCCc1ccccc1 | -2 | / | / | 80* | 1 | 3
COc1cc(NC(=O)c2c(Cl)cnn2C)c(OC)cc1Cl | -5 | -2 | 4 | -6 | / | /

Source: PubChem BioAssay
